Results on eight compounds are retold here after ChEMBL document CHEMBL1140196, “Synthesis and biological activities of some new fluorinated coumarins and 1-aza coumarins” (Eur J Med Chem, 2008).

The term inhibition denotes the share of the control response that was lost under treatment. A higher inhibition goes with a strong effect. As usually defined, the LD50 is the dose expected to kill half of the subjects tested. A lower LD50 goes with greater toxicity. The term inhibition in vivo denotes the change of the read-out against control, counted positive when it falls.

In data set [1] the test system is Rattus norvegicus. Description: Gastrointestinal toxicity in Wistar rat assessed as ulcerogenic effect at 400 mg/kg, po administered twice at 2 hrs interval after 4 hrs. In kind it is organism-based. Details: dose 400 mg/kg, route oral. As to conditions: in vivo. The method, boiled down: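 Male Wistar rats fasted 36 h, then given 400 mg/kg orally twice, 2 h apart. Animals killed 4 h later and the stomach examined for lesions; ulcer index recorded.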

Data set [2] relates to Macrophomina phaseolina. As to the kind of experiment: Antifungal activity against Rhizoctonia bataticola at 100 ug/mL after 48 hrs by cup-plate method. Type of data set: functional.
A short description of data set [3]: Acute toxicity in ip dosed albino mouse after 24 hrs. In kind it is organism-based. As to conditions: in vivo. The essentials:
(§1)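 Groups of six albino mice (20–25 g), fasted overnight, dosed once orally or intraperitoneally at 100 to 1000 mg kg^-1 body weight. Observed for 24 h for mortality and signs of acute toxicity (altered motor activity, tremors, convulsion, sedation, lacrimation). LD50 cut-off set at the highest dose tested, 1000 mg kg^-1.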

Data set [4] has as its system Escherichia coli. As to the kind of experiment: Antibacterial activity against Escherichia coli at 50 ug/mL after 48 hrs by cup-plate method. In kind it is functional.
Data set [5] concerns Bacillus. Description: Antibacterial activity against […] at 50 ug/mL after 48 hrs by cup-plate method. In kind it is functional.
Data set [6] concerns Macrophomina phaseolina. As to the kind of experiment: Antifungal activity against Rhizoctonia bataticola at 25 ug/mL after 48 hrs by cup-plate method. Type of data set: functional.
A short description of data set [7]: Acute toxicity in po dosed albino mouse after 24 hrs. In kind it is organism-based. To be noted: in vivo. The essentials: as §1
For data set [8], the system named is Rattus norvegicus. Description: Antiinflammatory activity in Wistar rat assessed as inhibition of formalin-induced paw oedema volume at 100 mg/kg, po administered 30 mins before formalin challenge after 1 hr relative to control. Type of data set: functional. The essentials:
(§2)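 Oral dosing at 100 mg/kg as a 2% CMC suspension, 30 min before injecting 3.5% formalin into the paw. Groups of six Wistar rats of either sex. Paw volume read by mercury-displacement plethysmograph at 0 h (right after formalin) and at 1, 2, 3, 4 and 5 h. Percent inhibition versus plain 2% CMC controls; SEM reported.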

In data set [9] the test system is Aspergillus niger. Description: Antifungal activity against Aspergillus niger at 25 ug/mL after 48 hrs by cup-plate method. Type of data set: functional. To be noted: for zone of inhibition at 25 µg/mL: read-out: IZ.
Data set [10] deals with Aspergillus niger. As to the kind of experiment: Antifungal activity against Aspergillus niger at 50 ug/mL after 48 hrs by cup-plate method. Type of data set: functional.
Data set [11] has as its system Rattus norvegicus. As to the kind of experiment: Antiinflammatory activity in Wistar rat assessed as inhibition of formalin-induced paw oedema volume at 100 mg/kg, po administered 30 mins before formalin challenge after 5 hrs relative to control. In kind it is functional. The method, boiled down:
as §2

Data set [12] concerns Escherichia coli. As to the kind of experiment: Antibacterial activity against Escherichia coli at 25 ug/mL after 48 hrs by cup-plate method. To be noted: for zone of inhibition at 25 µg/mL: read-out: IZ. Type of data set: functional.
In data set [13] the test system is Rattus norvegicus. As to the kind of experiment: Antiinflammatory activity in Wistar rat assessed as inhibition of formalin-induced paw oedema volume at 100 mg/kg, po administered 30 mins before formalin challenge after 4 hrs relative to control. Type of data set: functional. The method, boiled down: as §2
In data set [14] the test system is Bacillus. As to the kind of experiment: Antibacterial activity against […] at 25 ug/mL after 48 hrs by cup-plate method. In kind it is functional. As to conditions: for zone of inhibition at 25 µg/mL: read-out: IZ.
Data set [15] deals with Mus musculus. Description: Analgesic activity in albino mouse assessed as inhibition of acetic acid-induced writhing at 10 mg/kg, po. In kind it is functional. The method, boiled down:
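Acetic acid writhing test: 0.6% acetic acid at 0.1 ml/10 g given intraperitoneally to albino mice of both sexes (18–22 g). Compounds given orally at 10 mg/kg as a suspension in 5% carboxymethyl cellulose. Indomethacin 10 mg/kg was the reference under the same conditions.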

Data set [16] deals with Macrophomina phaseolina. Description: Antifungal activity against Rhizoctonia bataticola at 50 ug/mL after 48 hrs by cup-plate method. In kind it is functional.
Data set [17] deals with Escherichia coli. As to the kind of experiment: Antibacterial activity against Escherichia coli at 100 ug/mL after 48 hrs by cup-plate method. In kind it is functional.
Data set [18] has as its system Bacillus. Description: Antibacterial activity against […] at 100 ug/mL after 48 hrs by cup-plate method. Type of data set: functional.
In data set [19] the test system is Aspergillus niger. As to the kind of experiment: Antifungal activity against Aspergillus niger at 100 ug/mL after 48 hrs by cup-plate method. Type of data set: functional.
Data set [20] relates to Rattus norvegicus. As to the kind of experiment: Antiinflammatory activity in Wistar rat assessed as inhibition of formalin-induced paw oedema volume at 100 mg/kg, po administered 30 mins before formalin challenge after 2 hrs relative to control. Type of data set: functional. The method, boiled down:
as §2

In data set [21] the test system is Rattus norvegicus. Description: Antiinflammatory activity in Wistar rat assessed as inhibition of formalin-induced paw oedema volume at 100 mg/kg, po administered 30 mins before formalin challenge after 3 hrs relative to control. Type of data set: functional. The method, boiled down: as §2

As to `O=c1cc(COc2ccc(F)cc2)c2cc(Cl)ccc2[nH]1`, in data set [1], the UI is reported as 71.42. Also, the inhibition at 100 µg/mL in data set [2] came to 84%; in data set [17], 81%; in data set [18], 80%; in data set [19], 75%. Moreover, the LD50 at 24 h in data set [3] is more than 800 mg/kg; in data set [7], more than 1000 mg/kg. Besides, the inhibition at 50 µg/mL in [4] came to 62%; in [5], 51%; in [10], 44%; in data set [16], 68%. The inhibition at 25 µg/mL in data set [6] is 50%; in data set [9] it was 29%; in [12] it was 45%; in data set [14], 28%. The inhibition in vivo at 100 mg/kg turned out to be 39% in [8]; 80% in data set [11]; 71% in [13]; 28% in data set [20]; 57% in data set [21]. Also, the zone of inhibition at 25 µg/mL in [9] amounted to 62 mm; in data set [12] it was 88 mm; in data set [14], 60 mm. The inhibition in vivo at 10 mg/kg in data set [15] came to 26.9%.
`O=c1cc(COc2ccc(F)cc2)c2cc(Cl)ccc2o1`: in data set [1], the UI is listed as 66.66. The inhibition at 100 µg/mL in data set [2] was found to be 89%; in [17], 94%; in data set [18], 97%; in [19] it was 89%. Also, the LD50 at 24 h is more than 700 mg/kg in data set [3] and more than 1000 mg/kg in [7]. In addition, the inhibition at 50 µg/mL in [4] came to 60%; in data set [5], 71%; in [10], 71%; in data set [16], 74%. Also, the inhibition at 25 µg/mL in data set [6] was 65%; in data set [9], 61%; in data set [12] it was 51%; in data set [14] it was 64%. Moreover, the inhibition in vivo at 100 mg/kg in data set [8] amounted to 39%; in [11], 80%; in data set [13], 71%; in data set [20], 38%; in data set [21], 58%. Besides, the zone of inhibition at 25 µg/mL in data set [12] stood at 92 mm. In addition, the inhibition in vivo at 10 mg/kg in [15] came out at 56.2%.
`Cc1ccc2c(CNc3ccc(F)cc3)cc(=O)oc2c1`: the UI in data set [1] was 64.93. The inhibition at 100 µg/mL was 70% in data set [2], 73% in [17], 74% in data set [18] and 67% in data set [19]. Moreover, the LD50 at 24 h in [3] was more than 800 mg/kg; in [7], more than 1000 mg/kg. Besides, the inhibition at 50 µg/mL turned out to be 46% in data set [4], 55% in data set [5], 33% in data set [10] and 49% in [16]. Besides, the inhibition at 25 µg/mL in data set [6] was found to be 26%; in data set [9], 14%; in data set [12], 27%; in data set [14] it was 28%. In addition, the inhibition in vivo at 100 mg/kg in data set [8] stood at 62%; in data set [11] it was 83%; in [13] it was 67%; in data set [20], 37%; in data set [21] it was 54%. Further, the figures for the zone of inhibition at 25 µg/mL in data set [9], in data set [12] and in data set [14] were 40 mm, 58 mm and 60 mm, respectively. In data set [15], the inhibition in vivo at 10 mg/kg amounted to 3.96%.
Consider `Cc1cccc2c(CNc3ccc(F)cc3)cc(=O)[nH]c12`, for which the UI in data set [1] is recorded as 55.35. For the same compound, the LD50 at 24 h in [3] is more than 700 mg/kg; in data set [7], more than 1000 mg/kg. In addition, the inhibition in vivo at 100 mg/kg came out at 23% in data set [8]; 85% in data set [11]; 73% in data set [13]; 28% in data set [20]; 6% in data set [21]. In addition, in data set [15], the inhibition in vivo at 10 mg/kg was 67%.
For the compound `O=c1cc(CNc2ccc(F)cc2)c2ccc(Cl)cc2[nH]1`, the UI in [1] was 61.42. The inhibition at 100 µg/mL in [2] amounted to 79%; in data set [17] it was 73%; in data set [18] it was 78%; in data set [19], 80%. Moreover, the median lethal dose (LD50) at 24 h in data set [3] is more than 700 mg/kg; in [7], more than 1000 mg/kg. Besides, the inhibition at 50 µg/mL came out at 54% in [4], 44% in data set [5], 52% in data set [10] and 62% in data set [16]. In addition, the inhibition at 25 µg/mL in [6] is 48%; in data set [9], 41%; in data set [12] it was 32%; in data set [14] it was 27%. In addition, the inhibition in vivo at 100 mg/kg in [8] came to 4%; in data set [11] it was 77%; in data set [13], 57%; in [20], 4%; in [21], 42%. Besides, the zone of inhibition at 25 µg/mL came to 78 mm in data set [9], 68 mm in data set [12] and 58 mm in [14]. Also, the inhibition in vivo at 10 mg/kg in data set [15] amounted to 28.6%.
Turning to `O=c1cc(COc2ccc(F)cc2)c2ccc(Cl)cc2[nH]1`, in data set [1], the UI was found to be 67.5. Moreover, the inhibition at 100 µg/mL is 86% in data set [2], 78% in data set [17], 76% in data set [18] and 79% in [19]. Further, the LD50 at 24 h in data set [3] was more than 800 mg/kg; in data set [7], more than 1000 mg/kg. Also, the inhibition at 50 µg/mL in data set [4] is 56%; in [5] it was 40%; in data set [10] it was 47%; in [16], 72%. Besides, the inhibition at 25 µg/mL in data set [6] amounted to 55%; in [9] it was 34%; in data set [12] it was 34%; in data set [14] it was 22%. In addition, the inhibition in vivo at 100 mg/kg in data set [8] was 24%; in data set [11] it was 78%; in [13] it was 66%; in data set [20], 24%; in data set [21], 54%. The values for the zone of inhibition at 25 µg/mL in data set [9], in [12] and in data set [14] were 68 mm, 72 mm and 52 mm, respectively. Further, the inhibition in vivo at 10 mg/kg in data set [15] worked out at 61.3%.
As for `O=c1cc(COc2ccc(F)cc2)c2ccc3ccccc3c2o1`, in data set [1], the UI stood at 61.8. The median lethal dose (LD50) at 24 h was more than 800 mg/kg in data set [3] and more than 1000 mg/kg in data set [7]. For the same compound, the inhibition in vivo at 100 mg/kg in data set [8] turned out to be 46%; in data set [11], 75%; in [13], 66%; in [20] it was 30%; in data set [21], 45%. Further, the inhibition in vivo at 10 mg/kg in data set [15] amounted to 23.2%.
For the compound `Cc1ccc2oc(=O)cc(COc3ccc(F)cc3)c2c1`, the UI in data set [1] is 57.29. In addition, the figures for the LD50 at 24 h in data set [3] and in data set [7] were more than 700 mg/kg and more than 1000 mg/kg, respectively. In addition, the inhibition in vivo at 100 mg/kg in data set [8] is 40%; in data set [11] it was 76%; in [13], 64%; in [20] it was 36%; in data set [21], 48%. Moreover, the inhibition in vivo at 10 mg/kg in [15] stood at 72.7%.
